The text below walks through data of ChEMBL document CHEMBL1121642, “Synthesis and antiherpetic activity of some 4-[(aryloxy)alkyl]pyrazoles” (1981).

Holding throughout (format): functional
Test [1] concerns Mus musculus. Kind of test: Effect on the survival rate of mouse infected with herpes genitalis (HSV-2) administered intravaginally at 5% dosage twice in a day. The procedure, abridged:
(§1)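 HSV-2 mouse genital model, infected intravaginally. Drug prepared in water + 1% gum tragacanth and given intravaginally b.i.d. via saturated cotton tampons, starting 4 h postinfection. Tampons were re-dosed with 0.02 mL 6 h after insertion and replaced daily. Test ended at day 14, with survivors assigned survival time >14 days. Read-out: % survival and average survival time.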

Test [2] concerns Human alphaherpesvirus 2. Description: (§2) Effect on the survival rate of mouse infected with herpes genitalis (HSV-2) administered intravaginally at 2% dosage twice in a day. In short, it runs like this: as §1
The subject of test [3] is Mus musculus. Described as §2. The procedure, abridged: as §1
The subject of test [4] is Mus musculus. Kind of test: Effect on the survival rate of mice infected with HSV-1 administered intravaginally at 2.5% dosage twice in a day. The procedure, abridged: (§3)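 Mice infected intravaginally with a tampon (dental pellet) saturated with HSV suspension. Aqueous drug solution given intravaginally b.i.d. on cotton tampons, starting 4 h postinfection. Each tampon stayed in 24 h, was re-moistened with 0.02 mL drug 6 h after insertion, and was replaced daily. Deaths were recorded daily to 14 days. Read-out: % survival and average survival time, with survivors scored >14 days.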

Test [5] is filed under the species Mus musculus. Description: Number of mice recovered from virus infected with Herpes simplex virus type-2 at 2.5% dosage twice in 3 rd day out of 10 mice sampled. The procedure, abridged:
(§4)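 Mice were infected intravaginally with HSV-2 Curtis strain. Starting 4 h postinfection, they were treated intravaginally with cotton tampons saturated with 10, 5, 2.5 or 1.25% drug solution, replaced daily, plus 0.02 mL added 6 h later. Vaginal washings with 1.5 mL M-199 were taken each morning on days 1–7, frozen at −70 °C and assayed in BSC-1 cells. Read-out: mice with recoverable virus/mice sampled.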

The species named for test [6] is Mus musculus. Kind of test: Number of mice recovered from virus infected with Herpes simplex virus type-2 at 5% dosage twice in 6 th day out of 8 mice sampled. In short, it runs like this: as §4
For test [7], the species on record is Mus musculus. Description: Number of mice recovered from virus infected with Herpes simplex virus type-2 at 5% dosage twice in 1 st day out of 10 mice sampled. The procedure, abridged: as §4
For test [8], the species on record is Mus musculus. Kind of test: Number of mice recovered from virus infected with Herpes simplex virus type-2 at 10% dosage twice in 1st day out of 10 mice sampled. The procedure, abridged: as §4
The species entered for test [9] is Mus musculus. Description: Number of mice recovered from virus infected with Herpes simplex virus type-2 at 10% dosage twice in 7 th day out of 10 mice sampled. In short, it runs like this:
as §4

Test [10] is filed under the species Mus musculus. Kind of test: Number of mice recovered from virus infected with Herpes simplex virus type-2 at 1.25% dosage twice in 1st day out of 10 mice sampled. In short, it runs like this:
as §4

Test [11] is filed under the species Mus musculus. Kind of test: Number of mice recovered from virus infected with Herpes simplex virus type-2 at 5% dosage twice in 2 nd day out of 10 mice sampled. In short, it runs like this:
as §4

The species entered for test [12] is Mus musculus. Description: Number of mice recovered from virus infected with Herpes simplex virus type-2 at 2.5% dosage twice in 1st day out of 10 mice sampled. In short, it runs like this:
as §4

For test [13], the species on record is Mus musculus. Description: Number of mice recovered from virus infected with Herpes simplex virus type-2 at 5% dosage twice in 3 rd day out of 10 mice sampled. The procedure, abridged:
as §4

The species named for test [14] is Mus musculus. Description: Number of mice recovered from virus infected with Herpes simplex virus type-2 at 10% dosage twice in 2 nd day out of 10 mice sampled. The procedure, abridged:
as §4

For test [15], the system named is Mus musculus. Description: Effect on the survival rate of mice infected with HSV-1 administered intravaginally at 1.25% dosage twice in a day. The procedure, abridged: as §3
Test [16] concerns Mus musculus. Description: Effect on the survival rate of mouse infected with herpes genitalis (HSV-2) administered intravaginally at 5% twice in a day.
The test system of test [17] is Mus musculus. Kind of test: Effect on the survival rate of mice infected with HSV-1 administered intravaginally at 10% dosage twice in a day. In short, it runs like this: as §3
The species entered for test [18] is Mus musculus. Description: Number of mice recovered from virus infected with Herpes simplex virus type-2 at 5% dosage twice in 4 th day out of 10 mice sampled. The procedure, abridged:
as §4

For test [19], the system named is Mus musculus. Kind of test: Effect on the survival rate of mice iinfected with HSV-1 administered intravaginally at 1.25% dosage twice in a day. The procedure, abridged: as §3
The test system of test [20] is Mus musculus. Description: Effect on the survival rate of mice infected with HSV-2 administered intravaginally at 1.25% dosage twice in a day. The procedure, abridged: as §3
The species entered for test [21] is Mus musculus. Description: Number of mice recovered from virus infected with Herpes simplex virus type-2 at 1.25% dosage twice in 2 nd day out of 10 mice sampled. In short, it runs like this:
as §4

The species entered for test [22] is Mus musculus. Kind of test: Number of mice recovered from virus infected with Herpes simplex virus type-2 at 10% dosage twice in 6 th day out of 10 mice sampled. The procedure, abridged: as §4
Test [23] is filed under the species Mus musculus. Description: Number of mice recovered from virus infected with Herpes simplex virus type-2 at 10% dosage twice in 3 rd day out of 10 mice sampled. In short, it runs like this: as §4
The species entered for test [24] is Mus musculus. Description: Number of mice recovered from virus infected with Herpes simplex virus type-2 at 1.25% dosage twice in 7 th day out of 10 mice sampled. In short, it runs like this:
as §4

The species entered for test [25] is Mus musculus. Kind of test: Number of mice recovered from virus infected with Herpes simplex virus type-2 at 2.5% dosage twice in 7 th day out of 8 mice sampled. In short, it runs like this:
as §4

For test [26], the species on record is Mus musculus. Kind of test: Number of mice recovered from virus infected with Herpes simplex virus type-2 at 2.5% dosage twice in 2 nd day out of 10 mice sampled. The procedure, abridged: as §4
The species entered for test [27] is Mus musculus. Description: Number of mice recovered from virus infected with Herpes simplex virus type-2 at 2.5% dosage twice in 4 th day out of 10 mice sampled. In short, it runs like this:
as §4

Test [28] relates to Mus musculus. Description: Effect on the survival rate of mice infected with HSV-2 administered intravaginally at 5% dosage twice in a day. In short, it runs like this: as §3
The species named for test [29] is Mus musculus. Description: Number of mice recovered from virus infected with Herpes simplex virus type-2 at 1.25% dosage twice in 4 th day out of 10 mice sampled. In short, it runs like this: as §4
Test [30] concerns Mus musculus. Kind of test: Effect on the survival rate of mice iinfected with HSV-1 administered intravaginally at 2.5% dosage twice in a day. In short, it runs like this: as §3
The species named for test [31] is Mus musculus. Kind of test: Number of mice recovered from virus infected with Herpes simplex virus type-2 at 10% dosage twice in 4 th day out of 10 mice sampled. In short, it runs like this: as §4
Test [32] is filed under the species Mus musculus. Kind of test: Number of mice recovered from virus infected with Herpes simplex virus type-2 at 2.5% dosage twice in 6 th day out of 10 mice sampled. The procedure, abridged: as §4
For test [33], the species on record is Mus musculus. Kind of test: Number of mice recovered from virus infected with Herpes simplex virus type-2 at 1.25% dosage twice in 3 rd day out of 10 mice sampled. The procedure, abridged: as §4
For test [34], the system named is Mus musculus. Kind of test: Effect on the survival rate of mice infected with HSV-1 administered intravaginally at 5% dosage twice in a day. The procedure, abridged:
as §3

For test [35], the system named is Mus musculus. Kind of test: Effect on the survival rate of mice infected with HSV-2 administered intravaginally at 2.5% dosage twice in a day. In short, it runs like this:
as §3

Test [36] concerns Mus musculus. Kind of test: Effect on the survival rate of mice infected with HSV-2 administered intravaginally at 10% dosage twice in a day. The procedure, abridged:
as §3

The species entered for test [37] is Mus musculus. Description: Number of mice recovered from virus infected with Herpes simplex virus type-2 at 5% dosage twice in 7 th day out of 8 mice sampled. The procedure, abridged:
as §4

On to `O=C(O)CP(=O)(O)O` [FOSFONET], for which the Average survival in test [1] and in test [3] was >13 days in each case. The Survival in [1] and in [2] was 90% each time.
Regarding `CCc1n[nH]c(CC)c1CCCCCCOc1ccc(OC)cc1Cl.CS(=O)(=O)O`, the Average survival in test [4] was >11 days; in [1], >13 days; in [15], >10 days; in [3], >11 days; in test [17] it was >13 days; in test [20] it was >10 days. Also, the Average survival in [28] was >13 days; in [34] it was >12 days; in test [35] it was >12 days; in test [36], >13 days. The “No. of mice receovered” value stood at 0 in test [5]; 0 in [6]; 1 in test [7]; 0 in [8]; 0 in test [9]; 0 in test [10]. Besides, the “No. of mice receovered” value in [11] was 0; in test [12] it was 0; in test [13], 0; in test [14] it was 0; in [18] it was 0; in [21] it was 1. The “No. of mice receovered” value amounted to 0 in [22]; 0 in test [23]; 0 in test [24]; 0 in [25]; 1 in test [26]; 0 in test [27]. Also, the “No. of mice receovered” value in test [29], in test [31], in test [32], in test [33] and in test [37] was 0 throughout. In addition, the Survival in test [3] turned out to be 60%; in test [16] it was 80%; in test [17] it was 70%; in test [19], 30%; in test [20], 40%; in [28], 90%. The Survival was 40% in test [30], 60% in [34], 70% in test [35] and 90% in test [36].
